The results in this text go back to ChEMBL document CHEMBL1126988, “Quinolone antibacterials containing the new 7-[3-(1-aminoethyl)-1- pyrrolidinyl] side chain: the effects of the 1-aminoethyl moiety and its stereochemical configurations on potency and in vivo efficacy” (J Med Chem, 1993).

Converted amounts (≈) assume the structure as drawn.

What all share (format): functional
One experiment has as its system Pseudomonas aeruginosa. The experiment is described as follows: Minimum inhibitory concentration was evaluated in vitro against Pseudomonas aeruginosa UI-18. The method in brief: (§1)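 Standard microtitration broth assay against a panel of 10 Gram-positive and Gram-negative organisms. MIC read in µg/mL and averaged over multiple experiments.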
In another experiment the test system is Streptococcus pneumoniae. The experiment is described as follows: Minimum inhibitory concentration was evaluated in vitro against Streptococcus pneumoniae SV-1. Put shortly: as §1
Experiment [1] has as its system Escherichia coli. Description: Antibacterial activity against Escherichia coli Vogel after oral administration in mouse. To be noted: for ED50: Escherichia coli, po, read-out: PD50.
Experiment [2] relates to Escherichia coli. Description: Antibacterial activity against Escherichia coli Vogel after subcutaneous administration in mouse. To be noted: for ED50: Escherichia coli, sc, read-out: PD50.
The subject of experiment [3] is Streptococcus pyogenes. The experiment is described as follows: Antibacterial activity measured as mouse protection against Streptococcus pyogenes C 203 after subcutaneous administration. As to conditions: for ED50: Streptococcus pyogenes, C 203, sc, read-out: PD50.
The subject of the next experiment is Enterobacter cloacae. The experiment is described as follows: Minimum inhibitory concentration in vitro against Enterobacter cloacae MA 2646.
In experiment [4] the test system is Streptococcus pyogenes. The experiment is described as follows: Minimum inhibitory concentration was evaluated in vitro against Streptococcus pyogenes C 203. The method in brief:
as §1

The subject of a further experiment is Providencia rettgeri. The experiment is described as follows: Minimum inhibitory concentration was evaluated in vitro against Providencia rettgeri M1771. Put shortly:
as §1

The test system of experiment [5] is Streptococcus pyogenes. The experiment is described as follows: Compounds were evaluated in vivo for antibacterial activity for mouse protection against Streptococcus pyogenes C 203 after oral administration. As to conditions: for ED50: Streptococcus pyogenes, C 203, po, read-out: PD50.
The test system of experiment [6] is Staphylococcus aureus. Description: Minimum inhibitory concentration was evaluated in vitro against Staphylococcus aureus H 228. Put shortly:
as §1

The next experiment has as its system Klebsiella pneumoniae. The experiment is described as follows: Minimum inhibitory concentration was evaluated in vitro against Klebsiella pneumoniae MGH2. The method in brief:
as §1

The subject of the next experiment is Enterococcus faecalis. The experiment is described as follows: Minimum inhibitory concentration was evaluated in vitro against Enterococcus faecalis MGH-2. Put shortly:
as §1

The test system of experiment [7] is Escherichia coli. The experiment is described as follows: Antibacterial activity in vitro against Escherichia coli Vogel. The method in brief: as §1
For experiment [8], the system named is Staphylococcus aureus. Description: Minimum inhibitory concentration was evaluated in vitro against Staphylococcus aureus UC 76. Put shortly:
as §1

[9] abbreviates: Pseudomonas aeruginosa, read-out: MIC.
Setting [10] is: Streptococcus pneumoniae, read-out: MIC.
Where [11] appears, read: Enterobacter cloacae, read-out: MIC.
Where [12] appears, read: Streptococcus pyogenes, read-out: MIC.
Where [13] appears, read: Providencia rettgeri, read-out: MIC.
Setting [14] is: Staphylococcus aureus, read-out: MIC.
[15] abbreviates: Klebsiella pneumoniae, read-out: MIC.
Setting [16] is: Enterococcus faecalis, read-out: MIC.
Where [17] appears, read: Escherichia coli, read-out: MIC.

For the molecule `CCN[C@@H](C)[C@@H]1CCN(c2nc3c(cc2F)c(=O)c(C(=O)O)cn3C2CC2)C1`, the minimum inhibitory concentration (MIC) with Pseudomonas aeruginosa turned out to be 3.1 µg/mL (≈ 7.98 µM); with Streptococcus pneumoniae, 0.1 µg/mL (≈ 0.257 µM); against Enterobacter cloacae, 0.2 µg/mL (≈ 0.515 µM); in the experiment on Streptococcus pyogenes [4], 0.4 µg/mL (≈ 1.03 µM); against Providencia rettgeri, 1.6 µg/mL (≈ 4.12 µM); in the experiment on Staphylococcus aureus [6], 0.2 µg/mL (≈ 0.515 µM). Moreover, the MIC is 0.4 µg/mL (≈ 1.03 µM) in the experiment with Klebsiella pneumoniae, 0.2 µg/mL (≈ 0.515 µM) with Enterococcus faecalis, 0.2 µg/mL (≈ 0.515 µM) against Escherichia coli [7] and 0.1 µg/mL (≈ 0.257 µM) against Staphylococcus aureus [8]. In addition, the PD50 with Escherichia coli [1] came to 3 mg/kg; in the experiment on Escherichia coli [2], 1 mg/kg; in the experiment on Streptococcus pyogenes [3] it was 9 mg/kg; in the experiment on Streptococcus pyogenes [5] it was 15 mg/kg.

As for `CCNCC1CCN(c2nc3c(cc2F)c(=O)c(C(=O)O)cn3-c2ccc(F)cc2F)C1` (stereo not drawn), the minimum inhibitory concentration (MIC) in the experiment with Pseudomonas aeruginosa (setting [9]) amounted to 1.6 µg/mL (≈ 3.58 µM); in the experiment with Streptococcus pneumoniae (setting [10]) it was 0.1 µg/mL (≈ 0.224 µM); in the experiment on Enterobacter cloacae (setting [11]), 0.2 µg/mL (≈ 0.448 µM); in the experiment with Streptococcus pyogenes [4] (setting [12]) it was 0.1 µg/mL (≈ 0.224 µM); with Providencia rettgeri (setting [13]), 0.8 µg/mL (≈ 1.79 µM); in the experiment with Staphylococcus aureus [6] (setting [14]) it was 0.1 µg/mL (≈ 0.224 µM). Also, the MIC turned out to be 0.4 µg/mL (≈ 0.896 µM) with Klebsiella pneumoniae (setting [15]), 0.2 µg/mL (≈ 0.448 µM) in the experiment with Enterococcus faecalis (setting [16]), 0.2 µg/mL (≈ 0.448 µM) in the experiment on Escherichia coli [7] (setting [17]) and 0.025 µg/mL (≈ 0.056 µM) in the experiment with Staphylococcus aureus [8] (setting [14]). Further, the ED50 is 6 mg/kg with Escherichia coli [1], 4 mg/kg in the experiment on Escherichia coli [2], 3 mg/kg with Streptococcus pyogenes [3] and 8 mg/kg with Streptococcus pyogenes [5].

`CCNCC1CCN(c2c(F)c(N)c3c(=O)c(C(=O)O)cn(C4CC4)c3c2F)C1` (stereo not drawn): the MIC was 0.2 µg/mL (≈ 0.492 µM) in the experiment with Pseudomonas aeruginosa (setting [9]); 0.003 µg/mL (≈ 0.00738 µM) in the experiment with Streptococcus pneumoniae (setting [10]); 0.05 µg/mL (≈ 0.123 µM) in the experiment with Enterobacter cloacae (setting [11]); 0.013 µg/mL (≈ 0.032 µM) in the experiment with Streptococcus pyogenes [4] (setting [12]); 0.1 µg/mL (≈ 0.246 µM) with Providencia rettgeri (setting [13]); 0.013 µg/mL (≈ 0.032 µM) in the experiment with Staphylococcus aureus [6] (setting [14]). Further, the MIC came out at 0.05 µg/mL (≈ 0.123 µM) in the experiment on Klebsiella pneumoniae (setting [15]), 0.025 µg/mL (≈ 0.0615 µM) with Enterococcus faecalis (setting [16]), 0.05 µg/mL (≈ 0.123 µM) in the experiment with Escherichia coli [7] (setting [17]) and 0.003 µg/mL (≈ 0.00738 µM) in the experiment with Staphylococcus aureus [8] (setting [14]). Besides, the ED50 in the experiment on Escherichia coli [1] was 16 mg/kg; in the experiment on Escherichia coli [2] it was 2 mg/kg; with Streptococcus pyogenes [3], 3 mg/kg; in the experiment on Streptococcus pyogenes [5] it was 5 mg/kg.

`CN[C@H](C)[C@@H]1CCN(c2c(F)cc3c(=O)c(C(=O)O)cn(C4CC4)c3c2OC)C1`: the MIC in the experiment with Pseudomonas aeruginosa (setting [9]) was 3.1 µg/mL (≈ 7.68 µM); in the experiment on Streptococcus pneumoniae (setting [10]), 0.013 µg/mL (≈ 0.0322 µM); in the experiment with Enterobacter cloacae (setting [11]), 0.1 µg/mL (≈ 0.248 µM); in the experiment with Streptococcus pyogenes [4] (setting [12]), 0.025 µg/mL (≈ 0.062 µM); in the experiment on Providencia rettgeri (setting [13]) it was 0.4 µg/mL (≈ 0.991 µM); in the experiment on Staphylococcus aureus [6] (setting [14]), 0.05 µg/mL (≈ 0.124 µM). The minimum inhibitory concentration (MIC) was 0.2 µg/mL (≈ 0.496 µM) in the experiment with Klebsiella pneumoniae (setting [15]), 0.05 µg/mL (≈ 0.124 µM) in the experiment with Enterococcus faecalis (setting [16]), 0.1 µg/mL (≈ 0.248 µM) in the experiment with Escherichia coli [7] (setting [17]) and 0.013 µg/mL (≈ 0.0322 µM) with Staphylococcus aureus [8] (setting [14]). The ED50 was found to be 12 mg/kg with Escherichia coli [1], 3 mg/kg in the experiment on Escherichia coli [2], 1 mg/kg in the experiment on Streptococcus pyogenes [3] and 4 mg/kg with Streptococcus pyogenes [5].

With `CCNCC1CCN(c2nc3c(cc2F)c(=O)c(C(=O)O)cn3C2CC2)C1` (stereo not drawn), the minimal inhibitory concentration (MIC) was 0.8 µg/mL (≈ 2.14 µM) with Pseudomonas aeruginosa (setting [9]); 0.1 µg/mL (≈ 0.267 µM) in the experiment with Streptococcus pneumoniae (setting [10]); 0.2 µg/mL (≈ 0.534 µM) in the experiment with Enterobacter cloacae (setting [11]); 0.2 µg/mL (≈ 0.534 µM) in the experiment with Streptococcus pyogenes [4] (setting [12]); 0.8 µg/mL (≈ 2.14 µM) in the experiment on Providencia rettgeri (setting [13]); 0.1 µg/mL (≈ 0.267 µM) in the experiment on Staphylococcus aureus [6] (setting [14]). The minimal inhibitory concentration (MIC) in the experiment with Klebsiella pneumoniae (setting [15]) was found to be 0.2 µg/mL (≈ 0.534 µM); with Enterococcus faecalis (setting [16]), 0.1 µg/mL (≈ 0.267 µM); in the experiment on Escherichia coli [7] (setting [17]), 0.1 µg/mL (≈ 0.267 µM); with Staphylococcus aureus [8] (setting [14]), 0.05 µg/mL (≈ 0.134 µM). Moreover, the ED50 worked out at 7 mg/kg in the experiment with Escherichia coli [1], 1 mg/kg in the experiment on Escherichia coli [2], 8 mg/kg with Streptococcus pyogenes [3] and 17 mg/kg in the experiment on Streptococcus pyogenes [5].

`CCn1cc(C(=O)O)c(=O)c2cc(F)c(N3CCC(CN)C3)c(F)c21` (stereo not drawn): the minimal inhibitory concentration (MIC) stood at 0.4 µg/mL (≈ 1.14 µM) with Pseudomonas aeruginosa (setting [9]); 0.1 µg/mL (≈ 0.285 µM) in the experiment with Streptococcus pneumoniae (setting [10]); 0.2 µg/mL (≈ 0.569 µM) with Enterobacter cloacae (setting [11]); 0.05 µg/mL (≈ 0.142 µM) in the experiment on Streptococcus pyogenes [4] (setting [12]); 0.4 µg/mL (≈ 1.14 µM) with Providencia rettgeri (setting [13]); 0.1 µg/mL (≈ 0.285 µM) with Staphylococcus aureus [6] (setting [14]). Besides, the MIC with Klebsiella pneumoniae (setting [15]) came to 0.4 µg/mL (≈ 1.14 µM); in the experiment with Enterococcus faecalis (setting [16]), 0.1 µg/mL (≈ 0.285 µM); in the experiment on Escherichia coli [7] (setting [17]) it was 0.1 µg/mL (≈ 0.285 µM); in the experiment with Staphylococcus aureus [8] (setting [14]), 0.1 µg/mL (≈ 0.285 µM). Also, the ED50 with Escherichia coli [1] stood at 90 mg/kg; in the experiment with Escherichia coli [2] it was 1 mg/kg; with Streptococcus pyogenes [3] it was 5 mg/kg; in the experiment with Streptococcus pyogenes [5] it was 100 mg/kg.

Regarding `CNCC1CCN(c2cc3c(cc2F)c(=O)c(C(=O)O)cn3C2CC2)C1` (stereo not drawn), the MIC amounted to 0.8 µg/mL (≈ 2.23 µM) with Pseudomonas aeruginosa (setting [9]); 0.05 µg/mL (≈ 0.139 µM) in the experiment with Streptococcus pneumoniae (setting [10]); 0.2 µg/mL (≈ 0.556 µM) with Enterobacter cloacae (setting [11]); 0.05 µg/mL (≈ 0.139 µM) in the experiment with Streptococcus pyogenes [4] (setting [12]); 0.4 µg/mL (≈ 1.11 µM) with Providencia rettgeri (setting [13]); 0.2 µg/mL (≈ 0.556 µM) with Staphylococcus aureus [6] (setting [14]). The MIC turned out to be 0.2 µg/mL (≈ 0.556 µM) with Klebsiella pneumoniae (setting [15]), 0.1 µg/mL (≈ 0.278 µM) with Enterococcus faecalis (setting [16]), 0.1 µg/mL (≈ 0.278 µM) in the experiment with Escherichia coli [7] (setting [17]) and 0.025 µg/mL (≈ 0.0696 µM) in the experiment on Staphylococcus aureus [8] (setting [14]). The ED50 was 35 mg/kg with Escherichia coli [1], 2 mg/kg with Escherichia coli [2], 5 mg/kg with Streptococcus pyogenes [3] and greater than 50 mg/kg in the experiment on Streptococcus pyogenes [5].
